According to paper PMC4493896 (Journal of Medicinal Chemistry, 2015):

Legend:
[1] = tested on: cancer and normal cells; conditions: same assay conditions; cited from earlier work
[2] = tested on: Nurr1/NR4A2 mRNA; test: qRT-PCR of endogenous CREB target gene in HEK 293T cells; format: cell-based; conditions: forskolin 10 μM
[3] = tested on: A549, MCF-7, MDA-MB-231, MDA-MB-468 cells; test: MTT assay, statements across the cancer cell line panel; format: cell-based; conditions: 72 h
Procedure, shortened: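 Cells in DMEM with nonessential amino acids and 10% FBS (37 °C, 5% CO2) attached overnight, then took test compound at a range of concentrations up to 100 μM for 72 h. MTT (0.5 mg/mL in complete medium) was added for 3 h at 37 °C, formazan dissolved in DMSO, A570 read. Growth = 100×(At−A0)/(Ac−A0), with time-0 and medium-treated controls.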

[4] = tested on: CREB-mediated gene transcription; test: CREB Renilla luciferase; format: cell-based; conditions: HEK 293T cells

COc1cccc2c1C(=O)c1c(O)c3c(c(O)c1C2=O)C[C@@](O)(C(=O)CO)C[C@@H]3O[C@H]1C[C@H](N)[C@H](O)[C@H](C)O1 [doxorubicin]
differential toxicity between cancer and normal cells [1]: did not show differential toxicity

C=C[C@@]1(C)CC(=O)[C@]2(O)[C@@]3(C)[C@@H](O)CCC(C)(C)[C@@H]3[C@H](O)[C@H](OC(C)=O)[C@@]2(C)O1 [forskolin]
stimulation of Nurr1/NR4A2 level [2]: ~31 fold

O=C(NCCCOc1cc2ccccc2cc1C(=O)Nc1ccc(Cl)cc1O)c1cc2ccccc2cc1OCCCO [Compound 3g, N-(4-Chloro-2-hydroxyphenyl)-3-(3-(3-(3-hydroxypropoxy)-2-naphthamido)propoxy)-2-naphthamide]
GI50 ([3]; read-out: GI50 values, range over all four cancer cell lines): 10.2 to 82.7 µM

Cl.NCCCOc1cc2ccccc2cc1C(=O)NCCCOc1cc2ccccc2cc1C(=O)Nc1ccc(Cl)cc1 [Compound 3b, 3-(3-Aminopropoxy)-N-(3-((3-((4-chlorophenyl)carbamoyl)naphthalen-2-yl)oxy)propyl)-2-naphthamide Hydrochloride]
decrease of CREB inhibition activity in comparison to 3a [4]: about 2 fold

Cl.O=C(NCCCOc1cc2ccccc2cc1C(=O)Nc1ccc(Cl)cc1O)c1cc2ccccc2cc1OCCCN1CCOCC1 [Compound 3e, N-(4-Chloro-2-hydroxyphenyl)-3-(3-(3-(3-morpholinopropoxy)-2-naphthamido)propoxy)-2-naphthamide Hydrochloride]
growth inhibition activity in the other three cancer cell lines ([3]; A549, MCF-7, MDA-MB-231, MTT): no activity
